Screening results from PubChem.
Only some compounds are listed: those with a hit (about 2.3% of all), similar ones and a draw of the others.
TRPC6 activator – activators of mouse TRPC6 channel; 310,000 compounds, 0.13% hits; B-score at 10 µM; HEK293-TRPC6 membrane potential dye fluorescence; stronger effect = higher value; Q61143;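 active means B-score of the integrated fluorescence ratio above library mean plus 3 SD, and starting fluorescence ratio within library mean plus 5 SD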;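 further: higher score means more depolarization so channel activation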
Target sequence (Q61143 whole entry, looked up): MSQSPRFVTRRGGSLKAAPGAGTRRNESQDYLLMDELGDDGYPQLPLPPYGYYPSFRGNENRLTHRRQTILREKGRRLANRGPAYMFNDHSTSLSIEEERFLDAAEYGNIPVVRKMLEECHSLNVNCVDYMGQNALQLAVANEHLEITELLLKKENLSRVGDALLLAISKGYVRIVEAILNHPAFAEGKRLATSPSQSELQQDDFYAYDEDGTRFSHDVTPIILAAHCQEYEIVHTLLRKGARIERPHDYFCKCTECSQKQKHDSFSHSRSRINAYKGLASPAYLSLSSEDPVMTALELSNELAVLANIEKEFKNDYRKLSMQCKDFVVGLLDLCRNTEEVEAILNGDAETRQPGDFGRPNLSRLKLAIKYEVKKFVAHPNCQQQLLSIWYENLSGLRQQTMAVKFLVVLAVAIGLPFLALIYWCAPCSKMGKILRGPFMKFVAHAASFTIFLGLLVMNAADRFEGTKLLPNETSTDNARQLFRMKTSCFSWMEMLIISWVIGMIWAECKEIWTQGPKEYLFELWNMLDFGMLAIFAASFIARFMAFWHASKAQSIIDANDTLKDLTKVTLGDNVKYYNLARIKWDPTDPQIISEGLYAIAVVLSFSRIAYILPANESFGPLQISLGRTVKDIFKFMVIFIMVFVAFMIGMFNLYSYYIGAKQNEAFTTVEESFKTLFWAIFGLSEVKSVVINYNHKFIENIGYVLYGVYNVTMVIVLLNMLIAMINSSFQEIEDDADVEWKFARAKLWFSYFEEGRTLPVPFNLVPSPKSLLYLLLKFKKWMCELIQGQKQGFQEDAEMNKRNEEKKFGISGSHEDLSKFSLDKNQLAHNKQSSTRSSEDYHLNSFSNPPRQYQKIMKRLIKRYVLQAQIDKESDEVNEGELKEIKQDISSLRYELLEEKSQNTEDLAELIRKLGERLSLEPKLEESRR
DNA FID counter – displaces DNA intercalator in HCV helicase counter-screen. inhibition, % at 7.9 µM. AID 1845. DNA fluorescent intercalator displacement, fluorescence. 290,000 compounds, 0.17% hits; in the data active means inhibition above about 37%;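 further: 0% = vehicle and 100% = reference compound; higher means more ethidium bromide displaced from hairpin DNA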
TRPC4 potent – TRPC4 (mouse) allosteric potentiation; Q9QUQ5; HEK293 TRPC4beta/mu-opioid, DAMGO EC20, Fluo-4 Ca2+ flux; stronger effect = higher value; B-score at 10 µM; 310,000 compounds, 0.42% hits; AID 2227;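 active means B-score of calcium response area above 5 SD of library B-scores, with initial fluorescence ratio within 5 SD of library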;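 further: B-score of integrated fluorescence ratio over time as area under calcium response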
TRPC4 agonist – activators of mouse TRPC4 channel. AID 2237. HEK293 TRPC4beta/mu-opioid, Fluo4 calcium fluorescence; stronger effect = higher value. B-score at 10 µM. 310,000 compounds, 0.49% hits;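 active means B-score above 5 SD of library B-scores, and initial fluorescence ratio not above library mean plus 5 SD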;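 further: positive B-score marks a calcium rise read as TRPC4 activation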
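Assay system: HEK293 stable line with TRPC4beta plus mu-opioid receptor; schedule: 45 min room-temperature Fluo4 loading, 110 s read; technique: kinetic Fluo4 calcium fluorescence; evaluation: integrated baseline-normalised fluorescence ratio, converted to per-well B score; controls: buffer (low) and maximal DAMGO (high)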
TRPC4 block – blocks the mouse TRPC4 cation channel. Q9QUQ5. HEK293 TRPC4beta/mu-opioid, DAMGO-evoked Fluo4 calcium flux; stronger effect = lower value. B-score at 10 µM. 300,000 compounds, 0.39% hits. AID 2247;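 active means B-score over 3 SD under the library average, no early fluorescence shift, positive overall ratio signal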
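Assay system – HEK293 line stably carrying TRPC4beta and mu-opioid receptor · Doses – single dose · Detection – Fluo4 calcium-dye fluorescence, kinetic read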
TRPC6 inhibitor – blocks the mouse TRPC6 cation channel; Q61143; HEK293-TRPC6, membrane potential dye, ACh-evoked depolarization; stronger effect = lower value; B-score at 10 µM; 310,000 compounds, 1.1% hits;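 active means B-score under library mean minus 3 SD, initial fluorescence not abnormally high, positive integrated signal ratio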;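 further: B-score derived from integrated fluorescence ratio over the kinetic read; more negative B-score means stronger inhibition of depolarization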
* = called active by the depositor; i = inactive; x = not tested or not shown.

SMILES	TRPC6 activator	DNA FID counter	TRPC4 potent	TRPC4 agonist	TRPC4 block	TRPC6 inhibitor
CCCN(CCC)Cc1c(C(=O)N/N=C/c2ccc(C)o2)nnn1-c1nonc1N	i	-10.3	i	i	i	i
COc1ccc(NC(=O)NC2(C(=O)N3CCCCC3)CCCCC2)cc1	i	-8.9	i	i	i	i
Cc1ccccc1CNC(=O)c1ccccc1N(C)S(=O)(=O)c1ccccc1	i	-32.8	i	i	i	i
COc1ccc(C(=O)NNC(=S)NC(=O)c2ccc(Cl)cc2)cc1	i	x	i	163*	i	i
Cc1ccc(OCC(=O)NCCNC(=O)c2cnccn2)cc1	i	-0.8	i	i	i	i
CCCCNC(=O)CCn1nc(-c2ccccc2)ccc1=O	i	-2.6	i	i	i	i
CCc1noc(C)c1C(=O)NNC(=O)COc1ccc(C)cc1	i	x	i	i	i	i
COc1ccccc1Nc1nnc(SCc2nnc(-c3cc(OC)c(OC)c(OC)c3)o2)s1	i	-24.3	i	i	i	i
Cc1ccc(-c2cc(C(=O)Nc3nccs3)c3ccccc3n2)o1	i	-0.6	i	i	-7*	i
COc1ccc2nc(SCCN(C)C)[nH]c2c1	i	10.0	i	113*	i	i
CCOC(=O)c1c(-c2ccc(OC)cc2)oc2ccc(O)cc12	i	-9.0	17*	i	i	i
CNC(=S)N(CCCO)Cc1cc2cc3c(cc2[nH]c1=O)OCO3	i	-7.8	i	i	i	i
CC1CN(C(=O)Cn2c(=O)oc3ccccc32)CC(C)O1 (configuration not stated)	i	-3.0	i	i	i	i
Cn1c2ccccc2c(=O)c2ccc(C#CC3(N)CCCCC3)cc21	i	20.3	i	i	i	-8.61*
Cc1nn(C(=O)c2cccc([N+](=O)[O-])c2)c(C)c1Sc1ccccc1	i	-3.1	i	i	-6*	i
C#CCOCCOCCOCCNc1nc(N2CCN(C(=O)C(Cc3ccc(O)cc3)n3cc(C(N)C(C)CC)nn3)CC2)nc(N2CCN(C(=O)C(Cc3ccc(O)cc3)n3cc(C(N)C(C)CC)nn3)CC2)n1 (configuration not stated)	i	39.6*	i	i	i	i
COc1ccc2[nH]c(C)c(-c3csc(N)n3)c2c1	i	2.0	i	i	i	i
Fc1ccccc1COc1ccc(Br)cc1CNCc1cccnc1	i	14.7	i	i	i	i
CCn1c2ccccc2c2cc(NC(=O)CN3CCCC3)ccc21	i	5.6	28*	i	i	i
CN(C)C(CNC(=O)c1coc2ccccc2c1=O)c1ccccc1 (configuration not stated)	i	-3.6	12*	i	i	i
c1ccc(CNc2nc(-c3cccs3)nc3ccccc23)nc1	i	8.8	i	i	-6*	i
Cc1ccc(OC(=O)CCC(=O)Nc2ccc(S(=O)(=O)Nc3cc(C)on3)cc2)cc1	i	-1.7	i	i	i	i
CC(C)(C)CC(C)(C)NCC(=O)Nc1c2c(nc3ccccc13)CCC2	i	12.9	i	i	i	i
COc1ccc(CCNC(=O)c2cccc(Br)c2)cc1OC	i	-6.8	i	i	i	i
CCCCCc1c(O)nc(SCCN(C)C)[nH]c1=O	i	2.2	i	93*	i	i
SMILES	TRPC6 activator	DNA FID counter	TRPC4 potent	TRPC4 agonist	TRPC4 block	TRPC6 inhibitor
COc1ccc(NC(=O)CN(C)C(=O)CNC(=O)c2cccs2)cc1	i	-0.9	i	i	i	i
CCn1c(=O)c2sccc2n2c(CCCC(=O)NC3CCN(Cc4ccccc4)CC3)nnc12	i	-1.4	14*	i	i	i
Cc1cc(C)c(S(=O)(=O)Nc2nnc(C(C)C)s2)c(C)c1	i	-37.8	i	i	i	i
CCN1CCN(c2ncc(C(=O)Nc3cc(Cl)c(OC)cc3OC)c3ccccc23)CC1	i	-1.1	i	61*	i	i
O=C(c1ccco1)N1CCCC(N2CCN(c3cccc(C(F)(F)F)c3)CC2)C1 (configuration not stated)	i	-25.5	i	i	i	i
C#CCOCCOCCOCCNc1nc(N2CCOCC2)nc(N2CCN(C(=O)[C@H](Cc3ccc(O)cc3)n3cc([C@@H](N)C(C)CC)nn3)CC2)n1 (some centres not stated)	i	18.7	i	i	i	i
COc1ccc(-c2nn(-c3ccccc3C)cc2CNCc2cccnc2)cc1F	i	15.5	i	178*	i	i
NC(CO)C12CC3CC(CC(C3)C1)C2 (configuration not stated)	i	0.9	i	i	i	i
CCN1CCN(c2ccc(S(=O)(=O)N3CCOCC3)cc2NC(=O)C(C)Oc2cccc(Cl)c2)CC1 (configuration not stated)	i	x	i	101*	i	i
CC1(C)CC2CC(C)(CN2CC(O)COc2ccccc2)C1 (configuration not stated)	i	3.4	i	i	-9*	i
CC(C)c1ccccc1NC(=O)c1ccc2ncsc2c1	i	-8.6	i	i	i	i
CC(C)NS(=O)(=O)c1ccc(NC(=O)C(C)Oc2ccc(C(=O)c3ccccc3)cc2)cc1 (configuration not stated)	i	-26.8	44*	i	i	i
CN(C)CCOC(=O)C1(c2ccccc2)CCOCC1	i	-8.1	11*	i	i	i
COc1ccc(/C=N/Nc2nc3ccccc3o2)cc1O	i	-0.6	i	i	i	i
O=C(/C=C/c1ccc(S(=O)(=O)N2CCOCC2)cc1)NC(=S)Nc1ccc(N2CCOCC2)cc1	i	-10.8	12*	i	i	i
Cc1ccc(S(=O)(=O)N2CCCCC2)cc1C(=O)OC1CCCCC1=O (configuration not stated)	i	x	i	i	i	i
CC(=O)Nc1ccc(NCC(O)COc2ccccc2)cc1 (configuration not stated)	i	1.8	i	i	i	i
CC(C)c1ccccc1OCCCCN1CCCCC1	i	x	i	i	i	i
COc1ccc(NC(=O)N2CCNC(=O)C2CC(=O)Nc2ccc(F)cc2)cc1 (configuration not stated)	i	-22.2	i	i	i	i
CCOC(=O)c1c(NC(=O)Cc2ccccc2)sc2c1CCN(C)C2	i	11.5	i	i	i	i
Cc1ccc(CNc2nc(-c3cccs3)nc3ccccc23)cc1	i	7.8	i	i	i	i
CC1(c2nnc(-c3ccc(Cl)cc3)o2)CC(c2cccnc2)=NO1 (configuration not stated)	i	x	i	i	i	i
O=C(C1CCCN(Cc2ccccc2)C1)N1CCc2ccccc2C1 (configuration not stated)	i	8.1	i	160*	i	i
Cc1cc(Br)c(NC(=O)CN(C)CCOc2ccccc2)c(Br)c1	i	-23.1	i	i	-6*	i
